Assays:
Mus musculus [1] = assay: Compound was tested for anticonvulsant activity in maximal electroshock seizure(MES) test after 30 min upon intraperitoneal administration to mice at a dose of 114 mg/kg; Animals protected / Animals tested = 3/10; format: functional
Outline: (§1)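 Male OF1 mice (15-25 g), free access to water only during testing. Compound given ip and maximal electroshock applied at 30 min or 3 h. Typically 8-10 mice per compound, dose and time point. Screening at initial 0.4 mmol/kg, scored as protected/tested.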

Mus musculus [2] = assay: Compound was tested for anticonvulsant activity in maximal electroshock seizure(MES) test after 3 hours upon intraperitoneal administration to mice at a dose of 114 mg/kg; Animals protected / Animals tested = 4/8; format: functional; outline: as §1
[3] = Lipophilicity value was evaluated; format: physicochemical; conditions: RP-HPLC
Outline: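 Lipophilicity by RP-HPLC on a C18 column at 1.0 mL/min. Mobile phases were 10-50% […] with 50-90% 0.01 M phosphate buffer pH 7.4. Triplicate runs per eluent. log k_o extrapolated from at least four eluent compositions. ClogP also calculated.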

Mus musculus [4] = assay: Compound was tested for anticonvulsant activity in maximal electroshock seizure(MES) test after 3 hours upon intraperitoneal administration to mice; format: functional; conditions: ip; outline: as §1
Mus musculus [5] = assay: Compound was tested for anticonvulsant activity in maximal electroshock seizure(MES) test after 30 min upon intraperitoneal administration to mice; format: functional; conditions: ip, 0.5 h; outline: as §1
Mus musculus [6] = assay: Percent of the tonic seizures after 30 min in the 3-mercaptopropionic acid test in mice at a dose of 418 mg/kg, ip; format: functional; conditions: route intraperitoneal
Outline: (§2)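 Male NMRI mice (18-25 g). Compound in DMSO given ip at 2 mL/kg. 3-Mercaptopropionic acid 40 mg/kg ip in saline given 30 min or 3 h later. Tonic seizures recorded and expressed as % of animals.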

Mus musculus [7] = assay: Percent of the tonic seizures after 3h in the 3-mercaptopropionic acid test in mice at a dose of 418mg/kg, ip; format: functional; outline: as §2
Mus musculus [8] = assay: The average latency on the onset of the seizures compared to the controls after 3 hr in the strychnine test in mice at a dose of 209 mg/kg; format: functional
Outline: (§3)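 Male NMRI mice (18-25 g). Compound in DMSO given ip at 2 mL/kg. Strychnine chlorhydrate in saline (1.2 mg/mL, 1 mL/kg) given sc 30 min or 3 h later, with 30 min observation. Seizure onset latency expressed as % of the mean control latency (mean ± SD, n = 8-10).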

Mus musculus [9] = assay: Compound was tested for anticonvulsant activity in maximal electroshock seizure(MES) test after 30 min upon intraperitoneal administration to mice at a dose of 84 mg/kg; Animals protected / Animals tested = 2/8; format: functional; outline: as §1
Mus musculus [10] = assay: Percent of the tonic seizures after 30 min in the 3-mercaptopropionic acid test in mice at a dose of 209 mg/kg, ip; format: functional; conditions: route intraperitoneal; outline: as §2
Mus musculus [11] = assay: Percent of the tonic seizures after 3h in the 3-mercaptopropionic acid test in mice at a dose of 209 mg/kg, ip; format: functional; conditions: route intraperitoneal; outline: as §2
Mus musculus [12] = assay: The average latency on the onset of the seizures compared to the controls after 30 min in the strychnine test in mice at a dose of 209 mg/kg; format: functional; outline: as §3
Mus musculus [13] = assay: Compound was tested for anticonvulsant activity in maximal electroshock seizure(MES) test after 3 hours upon intraperitoneal administration to mice at a dose of 750 mg/kg; format: functional; conditions: ip; outline: as §1
Mus musculus [14] = assay: Compound was tested for anticonvulsant activity in maximal electroshock seizure(MES) test after 30 min upon intraperitoneal administration to mice at a dose of 89 mg/kg; Animals protected / Animals tested = 2/8; format: functional; outline: as §1
Mus musculus [15] = assay: The average latency on the onset of the seizures compared to the controls after 30 min in the strychnine test in mice at a dose of 220 mg/kg; format: functional; outline: as §3
Mus musculus [16] = assay: The average latency on the onset of the seizures compared to the controls after 3h in the strychnine test in mice at a dose of 220 mg/kg; format: functional; outline: as §3
Mus musculus [17] = assay: Compound was tested for anticonvulsant activity in maximal electroshock seizure(MES) test after 3 hours upon intraperitoneal administration to mice at a dose of 106 mg/kg; Animals protected / Animals tested = 4/8; format: functional; outline: as §1
Mus musculus [18] = assay: Compound was tested for anticonvulsant activity in maximal electroshock seizure(MES) test after 3 hours upon intraperitoneal administration to mice at a dose of 116 mg/kg; Animals protected / Animals tested = 3/8; format: functional; outline: as §1
Mus musculus [19] = assay: Ratio of the animals protected to animals tested after 30 min. in the MES test after intraperitoneal administration to mice at a dose of 150 mg/kg; Animals protected / Animals tested = 2/10; format: functional; outline: as §1
Mus musculus [20] = assay: Ratio of the animals protected to animals tested after 3h in the MES test after intraperitoneal administration to mice at a dose of 150 mg/kg; Animals protected / Animals tested = 3/8; format: functional; outline: as §1
Mus musculus [21] = assay: Compound was tested for anticonvulsant activity in maximal electroshock seizure(MES) test after 30 min upon intraperitoneal administration to mice at a dose of 120 mg/kg; Animals protected / Animals tested = 4/10; format: functional; outline: as §1
Mus musculus [22] = assay: Compound was tested for anticonvulsant activity in maximal electroshock seizure(MES) test after 3 hours upon intraperitoneal administration to mice at a dose of 120 mg/kg; Animals protected / Animals tested = 6/9; format: functional; outline: as §1
Mus musculus [23] = assay: Ratio of the animals protected to animals tested after 30 min. in the MES test after intraperitoneal administration to mice at a dose of 150 mg/kg; Animals protected / Animals tested = 1/8; format: functional; outline: as §1
Mus musculus [24] = assay: Ratio of the animals protected to animals tested after 3h in the MES test after intraperitoneal administration to mice at a dose of 150 mg/kg; Animals protected / Animals tested = 5/10; format: functional; outline: as §1
Mus musculus [25] = assay: Compound was tested for anticonvulsant activity in maximal electroshock seizure(MES) test after 30 min upon intraperitoneal administration to mice at a dose of 120 mg/kg; Animals protected / Animals tested = 0/8; format: functional; outline: as §1
Mus musculus [26] = assay: Compound was tested for anticonvulsant activity in maximal electroshock seizure(MES) test after 3 hours upon intraperitoneal administration to mice at a dose of 89 mg/kg; Animals protected / Animals tested = 4/10; format: functional; outline: as §1
Mus musculus [27] = assay: Compound was tested for anticonvulsant activity in maximal electroshock seizure(MES) test after 30 min upon intraperitoneal administration to mice at a dose of 89 mg/kg; Animals protected / Animals tested = 3/8; format: functional; outline: as §1
Mus musculus [28] = assay: Compound was tested for anticonvulsant activity in maximal electroshock seizure(MES) test after 30 min upon intraperitoneal administration to mice at a dose of 120 mg/kg; Animals protected / Animals tested = 1/8; format: functional; outline: as §1
Mus musculus [29] = assay: The average latency on the onset of the seizures compared to the controls after 30 min in the strychnine test at a dose of 207 mg/kg; format: functional; outline: as §3
Mus musculus [30] = assay: Compound was tested for anticonvulsant activity in maximal electroshock seizure(MES) test after 30 min upon intraperitoneal administration to mice at a dose of 166 mg/kg; Animals protected / Animals tested = 3/9; format: functional; outline: as §1
Mus musculus [31] = assay: Percent of the tonic seizures after 3h in the 3-mercaptopropionic acid test at a dose of 207 mg/kg; format: functional; outline: as §2
Mus musculus [32] = assay: The average latency on the onset of the seizures compared to the controls after 3h in the strychnine test at a dose of 207 mg/kg; format: functional; outline: as §3
Mus musculus [33] = assay: Percent of the tonic seizures after 30 min in the 3-mercaptopropionic acid test at a dose of 207 mg/kg; format: functional; outline: as §2
Mus musculus [34] = assay: Compound was tested for anticonvulsant activity in maximal electroshock seizure(MES) test after 3 hours upon intraperitoneal administration to mice at a dose of 166 mg/kg; Animals protected / Animals tested = 6/9; format: functional; outline: as §1
Mus musculus [35] = assay: Compound was tested for anticonvulsant activity in maximal electroshock seizure(MES) test after 30 min upon intraperitoneal administration to mice at a dose of 58 mg/kg; Animals protected / Animals tested = 2/10; format: functional; outline: as §1
Mus musculus [36] = assay: Compound was tested for anticonvulsant activity in maximal electroshock seizure(MES) test after 3 hr upon intraperitoneal administration to mice; format: functional; conditions: ip; outline: as §1
Mus musculus [37] = assay: Compound was tested for anticonvulsant activity in maximal electroshock seizure(MES) test after 30 min upon intraperitoneal administration to mice at a dose of 750 mg/kg; format: functional; conditions: ip, 0.5 h; outline: as §1

O=C(CNC(=O)OCc1ccccc1)Nc1ccccc1
Protected/tested (Mus musculus [1]): 3 | Protected/tested (Mus musculus [2]): 4 | Log Ko [3]: 3.49

CC(C)NC(=O)CNC(=O)OCc1ccccc1
ED50 (Mus musculus [4]): 9.5 mg/kg | ED50 (Mus musculus [5]): 14 mg/kg | Log Ko [3]: 2.65

O=C(O)CNC(=O)OCc1ccccc1
ED50 (Mus musculus [4]): 56.5 mg/kg | Tonic seizures (Mus musculus [6]): 33% | Tonic seizures (Mus musculus [7]): 27% | Average latency (Mus musculus [8]): 142% | Protected/tested (Mus musculus [9]): 2 | Tonic seizures (Mus musculus [10]): 55% | Tonic seizures (Mus musculus [11]): 45% | Average latency (Mus musculus [12]): 150%

COC(=O)CNC(=O)OCc1ccccc1
ED50 (Mus musculus [13]): 16.5 mg/kg | Protected/tested (Mus musculus [14]): 2 | Average latency (Mus musculus [15]): 154% | Average latency (Mus musculus [16]): 139% | Log Ko [3]: 2.64

CC(C)(C)NC(=O)CNC(=O)OCc1ccccc1
ED50 (Mus musculus [5]): 39.4 mg/kg | Protected/tested (Mus musculus [17]): 4 | Log Ko [3]: 3.25

O=C(CNC(=O)OCc1ccccc1)NC1CCCCC1
ED50 (Mus musculus [5]): 33.4 mg/kg | Protected/tested (Mus musculus [18]): 3 | Log Ko [3]: 3.7

CCCCCCCCCCNC(=O)CNC(=O)OCc1ccccc1
Protected/tested (Mus musculus [19]): 2 | Protected/tested (Mus musculus [20]): 3 | Log Ko [3]: > 5

O=C(CNC(=O)OCc1ccccc1)OCc1ccccc1
Protected/tested (Mus musculus [21]): 4 | Protected/tested (Mus musculus [22]): 6 | Log Ko [3]: 4.35

CCCCCCCCCCOC(=O)CNC(=O)OCc1ccccc1
Protected/tested (Mus musculus [23]): 1 | Log Ko [3]: > 5 | Protected/tested (Mus musculus [24]): 5

Cc1ccc(NC(=O)CNC(=O)OCc2ccccc2)cc1
ED50 (Mus musculus [4]): 27.4 mg/kg | Protected/tested (Mus musculus [25]): 0 | Log Ko [3]: 3.99

COC(=O)CNC(=O)CCc1ccccc1
Protected/tested (Mus musculus [26]): 4 | Protected/tested (Mus musculus [27]): 3 | Log Ko [3]: 2.37

Cc1ccccc1NC(=O)CNC(=O)OCc1ccccc1
ED50 (Mus musculus [4]): 74.3 mg/kg | Protected/tested (Mus musculus [28]): 1 | Log Ko [3]: 3.49

O=C(CNC(=O)OCc1ccccc1)NCCc1ccccc1
ED50 (Mus musculus [4]): 16.6 mg/kg | ED50 (Mus musculus [5]): 8.1 mg/kg | Log Ko [3]: 3.88

NC(=O)CNC(=O)OCc1ccccc1
ED50 (Mus musculus [4]): 8.3 mg/kg | ED50 (Mus musculus [5]): 15.2 mg/kg | Log Ko [3]: 1.52

CNC(=O)CNC(=O)OCc1ccccc1
ED50 (Mus musculus [4]): 7.8 mg/kg | ED50 (Mus musculus [5]): 13.6 mg/kg | Log Ko [3]: 2.03

O=C(O)CNC(=O)CCc1ccccc1 [HYDROCINNAMOYLGLYCINE]
Average latency (Mus musculus [29]): 99% | Protected/tested (Mus musculus [30]): 3 | Tonic seizures (Mus musculus [31]): 100% | Average latency (Mus musculus [32]): 96% | Tonic seizures (Mus musculus [33]): 80% | Protected/tested (Mus musculus [34]): 6

CCCCCNCC(N)=O [MILACEMIDE]
ED50 (Mus musculus [4]): 30.2 mg/kg | Protected/tested (Mus musculus [35]): 2

O=C1NC(=O)C(c2ccccc2)(c2ccccc2)N1 [PHENYTOIN]
ED50 (Mus musculus [5]): 3.5 mg/kg | ED50 (Mus musculus [36]): 3 mg/kg

CCCC(CCC)C(=O)O [VALPROIC ACID]
ED50 (Mus musculus [37]): 44.5 mg/kg | ED50 (Mus musculus [13]): 80.6 mg/kg

CCCC(CCC)C(N)=O [VALPROMIDE]
ED50 (Mus musculus [37]): 14.9 mg/kg | ED50 (Mus musculus [13]): 11.4 mg/kg

Source: ChEMBL document CHEMBL1131201, “N-(benzyloxycarbonyl)glycine esters and amides as new anticonvulsants” (J Med Chem, 1998)
